Drawing on PubChem BioAssay, this text covers GFP response vs DMSO, GFP response relative to DMSO and GFP response, % of DMSO for 14 compounds.

Experiment [1] is described as follows: hit retest on RPL19A-GFP reporter strain – cell-based, S. cerevisiae, flow cytometry, cherry picks, mother/daughter gates, confirmation (AID 2270;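 active = GFP response below 50% of the DMSO control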). Particulars: 3 h, at 10 µM, stronger effect = lower value, 100 = same GFP as DMSO wells.
The nature of experiment [2]: yeast TOR pathway reporter LAP4-GFP change – cell-based, cherry picks, flow cytometry, mother/daughter gates, confirmation (AID 2271;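 active = GFP response above 150% of the DMSO control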;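 note: ratio of sample to DMSO plate mean so 100% equals DMSO level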). The conditions noted are these: S. cerevisiae LAP4-GFP strain, 3 h, at 10 µM, stronger effect = higher value, 100 means same as DMSO control. The method, boiled down: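 material = Alexa 633-stained baker's yeast GFP-fusion strain | amount = 0.2 OD600 cells | schedule = 30 °C, 3 h compound incubation, rotating | signal = GFP by flow cytometry | measure = per-gate (all, mother, daughter) GFP response vs DMSO | controls = positive rapamycin (400 ng/mL), negative DMSO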
In general terms: In flow cytometry, cells or beads pass a laser one at a time.

Experiment [3] is described as follows: TOR pathway reporter MEP2-GFP, retest of hits – S. cerevisiae, flow cytometry GFP, cherry picks, confirmation (AID 2272;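 active = GFP response above 150% of the DMSO control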;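 note: ratio of well signal to plate DMSO mean so 100% equals DMSO level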). The conditions noted are these: S. cerevisiae MEP2-GFP strain, 3 h, at 10 µM, stronger effect = higher value.
Experiment [4] can be described thus: yeast AGP1-GFP fluorescence change, single-dose – cell-based, flow cytometry, S. cerevisiae, cherry picks, confirmation (AID 2273).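 Note: median GFP channel fluorescence over the whole cell population gate.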 The conditions noted are these: S. cerevisiae AGP1-GFP strain, 3 h, at 10 µM.
The nature of experiment [5]: TOR pathway CIT2 reporter hit retest – S. cerevisiae, GFP fusion, cherry picks, mother/daughter gates, confirmation (AID 2274). The conditions noted are these: S. cerevisiae CIT2-GFP strain, flow cytometry, 3 h, at 10 µM, stronger effect = higher value.
Where [6] appears, read: measured here: daughter cell gate.
Where [7] appears, read: measured here: mother cell gate.
[8] abbreviates: measured here: daughter cell gate response.
The mark [9] stands for this setting: measured here: mother cell gate response.

Activity calls are given as the source filed them.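 Rule for the calls, unless noted: active = GFP response above 150% of the DMSO level; inconclusive = fewer than 70 events counted for a yeast strain; inactive = the rest.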

Take `Cc1nn(C)c(C)c1N1C(=O)c2cccc3c(Br)ccc(c23)C1=O`: the GFP response vs DMSO in experiment [1] was 103% (inactive); in experiment [1] (setting [6]), 102%; in experiment [1] (setting [7]) it was 103%; in experiment [3], 207% (active). Besides, the GFP response relative to DMSO is 136% (inactive) in experiment [2], 137% in experiment [2] (setting [8]) and 134% in experiment [2] (setting [9]). The GFP response, % of DMSO in experiment [4] is 112% (inactive); in experiment [5], 148% (inactive); in experiment [5] (setting [6]), 152%; in experiment [5] (setting [7]) it was 141%.
Consider `OCc1ccccc1SSc1ccccc1CO`, for which the GFP response vs DMSO in experiment [1] is 101% (inactive); in experiment [1] (setting [6]), 99.2%; in experiment [1] (setting [7]), 98.5%; in experiment [3], 100% (inactive). The GFP response relative to DMSO in experiment [2] is 149% (inactive); in experiment [2] (setting [8]), 137%; in experiment [2] (setting [9]), 156%. Besides, the GFP response, % of DMSO in experiment [4] was 104% (inactive); in experiment [5], 103% (inactive); in experiment [5] (setting [6]) it was 101%; in experiment [5] (setting [7]), 99.8%.
As to `C/C(=N\NC(=O)c1cc2ccccc2cc1O)c1ccccn1`, the GFP response vs DMSO is 106% (inactive) in experiment [1], 103% in experiment [1] (setting [6]), 98.1% in experiment [1] (setting [7]) and 126% (inactive) in experiment [3]. In addition, the GFP response relative to DMSO in experiment [2] was 234% (active); in experiment [2] (setting [8]), 147%; in experiment [2] (setting [9]), 231%. Moreover, the GFP response, % of DMSO in experiment [4] was 109% (inactive); in experiment [5], 132% (inactive); in experiment [5] (setting [6]), 113%; in experiment [5] (setting [7]), 120%.
`COc1cc(CCN2C(=O)c3cccc4cccc(c34)C2=O)c(S(=O)(=O)NCCCO)cc1OC`: the GFP response vs DMSO in experiment [1] was 99.1% (inactive); in experiment [1] (setting [6]), 98.5%; in experiment [1] (setting [7]), 99.7%; in experiment [3] it was 99.5% (inactive). Also, the results for the GFP response relative to DMSO in experiment [2], in experiment [2] (setting [8]) and in experiment [2] (setting [9]) were 95.3% (inactive), 96.5% and 94.6%, respectively. For the same compound, the GFP response, % of DMSO in experiment [4] was 93.6% (inactive); in experiment [5] it was 95% (inactive); in experiment [5] (setting [6]) it was 96.4%; in experiment [5] (setting [7]), 93.3%.
Consider `O=C(CCC(F)(F)F)N1CCC(CO)(CCc2ccccc2)CC1`, for which the GFP response vs DMSO in experiment [1] is 102% (inactive); in experiment [1] (setting [6]) it was 99.8%; in experiment [1] (setting [7]) it was 102%; in experiment [3], 102% (inactive). The GFP response relative to DMSO in experiment [2] was 91.4% (inactive); in experiment [2] (setting [8]), 95.6%; in experiment [2] (setting [9]) it was 92.1%. For the same compound, the GFP response, % of DMSO in experiment [4] is 101% (inactive); in experiment [5], 107% (inactive); in experiment [5] (setting [6]), 106%; in experiment [5] (setting [7]) it was 106%.
As for `CCCc1[nH]nc2c1C1(C(=O)N(C(C)C)c3ccccc31)C(C#N)=C(N)O2` (centres undefined), the GFP response vs DMSO in experiment [1] is 98.2% (inactive); in experiment [1] (setting [6]), 99.8%; in experiment [1] (setting [7]) it was 98.2%; in experiment [3], 106% (inactive). The GFP response relative to DMSO in experiment [2] was 96.5% (inactive); in experiment [2] (setting [8]), 104%; in experiment [2] (setting [9]), 96.4%. In addition, the GFP response, % of DMSO was 99.1% (inactive) in experiment [4], 98.6% (inactive) in experiment [5], 101% in experiment [5] (setting [6]) and 99.3% in experiment [5] (setting [7]).
As to `Cc1cc(OCC(=O)Nc2ccc(S(=O)(=O)N3CCN(C)CC3)cc2)ccc1Br`, the GFP response vs DMSO was 98% (inactive) in experiment [1], 98.7% in experiment [1] (setting [6]), 97.3% in experiment [1] (setting [7]) and 101% (inactive) in experiment [3]. For the same compound, the GFP response relative to DMSO was 97.7% (inactive) in experiment [2], 99% in experiment [2] (setting [8]) and 97.4% in experiment [2] (setting [9]). The GFP response, % of DMSO in experiment [4] was 106% (inactive); in experiment [5], 101% (inactive); in experiment [5] (setting [6]) it was 101%; in experiment [5] (setting [7]), 103%.
For the compound `CCOC(=O)C1=C(Cc2ccc(F)cc2)C(=O)c2ccccc2C1=O`, the GFP response vs DMSO in experiment [1] is 97.8% (inactive); in experiment [1] (setting [6]), 99.6%; in experiment [1] (setting [7]), 95.8%; in experiment [3] it was 106% (inactive). For the same compound, the GFP response relative to DMSO in experiment [2] was 101% (inactive); in experiment [2] (setting [8]) it was 97.9%; in experiment [2] (setting [9]) it was 104%. Moreover, the GFP response, % of DMSO in experiment [4] is 92.5% (inactive); in experiment [5], 95% (inactive); in experiment [5] (setting [6]), 96.4%; in experiment [5] (setting [7]), 92.1%.
For the compound `CSC(SC)=C(C#N)C(=O)c1ccccc1`, the GFP response vs DMSO is 102% (inactive) in experiment [1], 98.6% in experiment [1] (setting [6]), 99.8% in experiment [1] (setting [7]) and 103% (inactive) in experiment [3]. Further, the GFP response relative to DMSO is 128% (inactive) in experiment [2], 117% in experiment [2] (setting [8]) and 129% in experiment [2] (setting [9]). For the same compound, the GFP response, % of DMSO in experiment [4] is 96.3% (inactive); in experiment [5], 93% (inactive); in experiment [5] (setting [6]), 92%; in experiment [5] (setting [7]) it was 93.2%.
With `O=S1(=O)Nc2c(ccc3cccnc23)-c2ccccc21`, the GFP response vs DMSO in experiment [1] was 89.9% (inactive); in experiment [1] (setting [6]), 91.7%; in experiment [1] (setting [7]) it was 103%; in experiment [3], 112% (inactive). In addition, the results for the GFP response relative to DMSO in experiment [2], in experiment [2] (setting [8]) and in experiment [2] (setting [9]) were 124% (inactive), 104% and 163%, respectively. In addition, the GFP response, % of DMSO was 103% (inactive) in experiment [4], 111% (inactive) in experiment [5], 108% in experiment [5] (setting [6]) and 113% in experiment [5] (setting [7]).
With `O=[N+]([O-])c1ccc(Sc2ccccc2Cl)nc1`, the GFP response vs DMSO in experiment [1] was 103% (inactive); in experiment [1] (setting [6]), 104%; in experiment [1] (setting [7]) it was 103%; in experiment [3] it was 112% (inactive). Moreover, the GFP response relative to DMSO in experiment [2] was 91.9% (inactive); in experiment [2] (setting [8]), 93.6%; in experiment [2] (setting [9]), 89.7%. For the same compound, the GFP response, % of DMSO in experiment [4] was 106% (inactive); in experiment [5], 105% (inactive); in experiment [5] (setting [6]), 106%; in experiment [5] (setting [7]) it was 103%.
Turning to `Cc1ccc(NC(=S)c2nc3ccccc3[nH]2)cc1`, the GFP response vs DMSO in experiment [1] is 101% (inactive); in experiment [1] (setting [6]), 99.6%; in experiment [1] (setting [7]), 99.3%; in experiment [3], 109% (inactive). In addition, the GFP response relative to DMSO in experiment [2] was 125% (inactive); in experiment [2] (setting [8]), 120%; in experiment [2] (setting [9]) it was 128%. Also, the GFP response, % of DMSO was 88.3% (inactive) in experiment [4], 102% (inactive) in experiment [5], 103% in experiment [5] (setting [6]) and 99.3% in experiment [5] (setting [7]).
For the compound `CCc1nnc(NC(=O)c2nc(S(=O)(=O)Cc3ccc(C)cc3)ncc2Cl)s1`, the GFP response vs DMSO is 98.2% (inactive) in experiment [1], 99.1% in experiment [1] (setting [6]), 98.6% in experiment [1] (setting [7]) and 102% (inactive) in experiment [3]. The GFP response relative to DMSO in experiment [2] was 105% (inactive); in experiment [2] (setting [8]) it was 105%; in experiment [2] (setting [9]), 102%. For the same compound, the GFP response, % of DMSO was 103% (inactive) in experiment [4], 101% (inactive) in experiment [5], 102% in experiment [5] (setting [6]) and 99.1% in experiment [5] (setting [7]).
As to `COC(=O)Cn1cc(/C=C/c2cc[n+](C)cc2)c2ccccc21`, the GFP response vs DMSO in experiment [1] was 99.3% (inactive); in experiment [1] (setting [6]), 99.3%; in experiment [1] (setting [7]), 98.2%; in experiment [3], 112% (inactive). Moreover, the GFP response relative to DMSO in experiment [2] is 97.7% (inactive); in experiment [2] (setting [8]), 99%; in experiment [2] (setting [9]), 98.4%. Further, the GFP response, % of DMSO in experiment [4] is 104% (inactive); in experiment [5] it was 104% (inactive); in experiment [5] (setting [6]) it was 105%; in experiment [5] (setting [7]), 104%.
